Most compounds without a hit are left out; they make up all but 4.5% or so of the library.
OX1R antag-1 = antagonists of human orexin 1 receptor (OX1R). inhibition, % at 6.6 µM. 330,000 tested, 1.8% active. AID 485270, 2010. Orexin/Hypocretin receptor type 1 (Homo sapiens), O43613. OX1R-expressing cells, FRET antagonist read-out; in the data active = inhibition mostly above about 38%, no sharp cut-off; inactive = mostly below about 40%
GPR7 antagonist = GPR7 receptor antagonists, primary screen, cell-based, fluorescence, single concentration. 290,000 tested, 1.1% active. Neuropeptides B/W receptor type 1 (Homo sapiens), P48145. inhibition, % at 4.4 µM. GPR7-expressing cells, fluorescence antagonist assay; in the data active = inhibition above about 16%, passing the limit was not always enough;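 note: cells stimulated with the agonist NPW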
Target sequence (P48145 whole entry, looked up): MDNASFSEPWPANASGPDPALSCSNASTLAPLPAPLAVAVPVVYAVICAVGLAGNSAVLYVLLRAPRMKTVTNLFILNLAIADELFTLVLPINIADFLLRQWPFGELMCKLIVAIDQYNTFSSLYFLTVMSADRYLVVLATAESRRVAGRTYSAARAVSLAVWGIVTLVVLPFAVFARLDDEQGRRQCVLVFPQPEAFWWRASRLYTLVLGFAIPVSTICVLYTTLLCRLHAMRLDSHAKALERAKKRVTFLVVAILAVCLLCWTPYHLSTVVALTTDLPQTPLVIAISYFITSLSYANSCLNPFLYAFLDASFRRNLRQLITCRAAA
OX1R antag-2 = OX1R (HCRTR1) antagonists, primary screen, fluorescence, CHO/OX1R cells, Fluo-8 calcium, orexin A; Orexin/Hypocretin receptor type 1 (Homo sapiens), O43613; Fluo-8 calcium fluorescence; inhibition, % at 5 µM; 330,000 tested, 0.43% active; AID 434989, 2010;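 active = inhibition above its plate's threshold, mean inhibition of all tested compounds on the plate plus 3 SD, cut at about 37% in these data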
CHO parental Ca = ATP-evoked calcium signal inhibitors, parental CHO, primary screen, counter-screen for OX1R antagonist project, cell-based, fluorescence, Fluo-8 calcium dye. parental CHO-K1, ATP-induced calcium, Fluo-8 fluorescence. inhibition, % at 5.6 µM. 330,000 tested, 0.63% active. AID 463079, 2010;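 active = inhibition above that plate's mean sample inhibition plus 3 SD, cut at about 26% in these data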
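Test system: parental CHO cells; detection: calcium-sensitive Fluo-8 fluorescence; evaluation: percent inhibition of calcium signal; also added: ATP as calcium-mobilizing challenge; repeats: one well per compound; control set: ATP-challenged DMSO wells low, unchallenged DMSO wells high; compound: single nominal dose of 5.6 µM per compound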
TAAR1 antag = human TAAR1 antagonists, primary screen, Fluo-8 calcium fluorescence, CHO RD-HGA16 cells. Trace amine-associated receptor 1 (Homo sapiens), Q96RJ0. antagonist. inhibition, % at 3 µM. 360,000 tested, 1.5% active. AID 624466, 2012;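 active = inhibition above a per-plate cutoff, the mean inhibition of test compounds on that plate plus 3 SD, cut at about 49% in these data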
Target sequence (Q96RJ0 whole entry, looked up): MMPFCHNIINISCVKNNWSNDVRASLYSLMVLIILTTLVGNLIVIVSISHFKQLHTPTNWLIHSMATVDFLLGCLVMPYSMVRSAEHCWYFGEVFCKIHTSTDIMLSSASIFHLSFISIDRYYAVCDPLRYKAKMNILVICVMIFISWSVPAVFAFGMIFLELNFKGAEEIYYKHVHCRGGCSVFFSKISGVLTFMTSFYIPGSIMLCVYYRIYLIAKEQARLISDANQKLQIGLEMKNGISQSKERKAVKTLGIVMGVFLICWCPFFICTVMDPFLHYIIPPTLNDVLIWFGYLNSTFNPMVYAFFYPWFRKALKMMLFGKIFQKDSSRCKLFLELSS
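Test system: CHO RD-HGA16 cells bearing hTAAR1 | Reagent: β-PEA, EC80 | Compound dosing: 3 µM, single point | Schedule: Dye loading 75 min at 37 °C, then 30 min room temperature | Signal: Calcium fluorescence with Fluo-8 | Evaluation: Percent inhibition of PEA-evoked calcium signal, max/basal emission ratio | Control set: DMSO-only wells and EC80 β-PEA-stimulated wells | Repeats: Singlicate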
TAAR1 ag = human TAAR1 agonists, primary screen, Fluo-8 calcium fluorescence, CHO RD-HGA16 cells. Trace amine-associated receptor 1 (Homo sapiens), Q96RJ0. vehicle wells 0%, saturating PEA agonist 100%. activation, % at 3 µM. 360,000 tested, 0.99% active. AID 624467, 2012;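 active = activation above the mean activation of all test compounds in the run plus 3 SD, cut at about 38% in these data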
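Signal – calcium-sensitive Fluo-8 signal, excitation 470-495, emission 515-575 nm · System – RD-HGA16 (CHO) cells co-expressing Gα16 and hTAAR1 · Incubation – 17-24 h seeding, 75 min 37 °C dye, 30 min RT · Compound dosing – 3 µM single concentration · Repeats – no replicates (n 1)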
GPR7 antag conf = GPR7 receptor antagonists, confirmation, cell-based, fluorescence, single concentration | shares compounds with GPR7 antagonist | GPR7-expressing cells, calcium fluorescence antagonist mode | inhibition, % at 4.4 µM | 2,400 tested, 52% active | AID 1952, 2009; in the data active = inhibition above about 24%;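 note: stimulated with the GPR7 agonist NPW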
MCHR1 antag = MCHR1 antagonists in cells, counter-screen for GPR7 antagonist project, cell-based, fluorescence, human; inhibition, % at 4.4 µM; shares compounds with GPR7 antagonist; 2,400 tested, 62% active; MCHR1-expressing cells, fluorescence antagonist assay; in the data active = inhibition above about 22%
A number is an active result; i = inactive; nt = no result shown.

SMILES	OX1R antag-1	GPR7 antagonist	OX1R antag-2	CHO parental Ca	TAAR1 antag	TAAR1 ag	GPR7 antag conf	MCHR1 antag
O=C1/C(=N\S(=O)(=O)c2cccs2)C([n+]2ccc(CCCc3ccccc3)cc2)=C([O-])c2ccccc21	i	i	i	i	i	i	nt	nt
Cc1noc(C)c1CSc1nnc(-c2ccccc2)o1	i	23.0	i	i	i	i	31.3	21.6
Cc1ccc(-c2csc3ncnc(N4CCN(C(=O)c5ccccc5)CC4)c23)cc1	i	29	i	i	50	i	36	53
COc1cccc(C2=NOC(C(=O)NC(C)C)C2)c1 (stereo unspecified)	i	26.5	i	i	i	i	i	i
Cc1ccc(C)c(-n2c3nc(=O)[nH]c(=O)c-3cc3cc([N+](=O)[O-])ccc32)c1	i	22	i	i	i	i	42	43
O=C(Cc1c[nH]c2ccccc12)Nc1ccc(Nc2cccnc2)cc1	nt	nt	nt	nt	i	i	nt	nt
CC(C)(C)OC(=O)N1CCC2CCN(S(C)(=O)=O)CC21 (stereo unspecified)	nt	nt	nt	nt	i	i	nt	nt
OCCNCc1ccc(OCc2ccc(Cl)cc2Cl)cc1	i	30.6	i	i	i	i	40.4	43.0
Cc1cccc(OC(C)C(=O)NC2CCS(=O)(=O)C2)c1C (stereo unspecified)	i	i	i	i	nt	nt	nt	nt
CC1CCN(S(=O)(=O)c2ccc(C(=O)Nc3ccccn3)cc2)CC1	i	nt	i	i	i	i	nt	nt
Cc1onc(-c2ccccc2)c1CNC(=O)Nc1ccc(C(F)(F)F)cc1	49	24	i	i	i	i	28	52
O=C(C(=O)N1CCN(S(=O)(=O)c2ccc(Cl)cc2)CC1)c1cccc(C(F)(F)F)c1	nt	nt	nt	nt	i	i	nt	nt
Cc1cc(-c2ccc(C(C)C)c(S(=O)(=O)N3CCN(c4ccccc4)CC3)c2)on1	i	27	i	i	i	i	30	40
CN(C)c1ccc(/C=C/c2ccc3c4ccccc4ccc3[n+]2-c2ccccc2)cc1	nt	43	nt	nt	i	i	79	78
COC(=O)c1cc2c(c3c4cc(F)ccc4n(S(=O)(=O)c4cccc(C)c4)c13)C(=O)N(Cc1ccc(C(F)(F)F)cc1)C2	nt	nt	nt	nt	i	i	nt	nt
CC(Sc1nnc2ccccn12)C(N)=O (stereo unspecified)	i	25	i	i	i	i	i	i
Clc1ccccc1Nc1ncnc2c1nnn2Cc1ccccc1	i	34	i	i	i	i	i	i
Cc1ccc(NC(=O)C2CCN(S(=O)(=O)c3ccc4c(c3)C(C)(C)C(=O)N4C)CC2)c(C)c1	i	29.8	i	i	i	i	i	i
O=C(NCCO)c1ccc(-c2nnc(Nc3ccc(O)cc3)c3ccccc23)cc1	i	i	i	i	i	i	nt	nt
CC(C)C[C@H]1CN=C(Nc2ccccc2)N1CCCCc1ccccc1	i	39	i	i	i	42	39	27
Cc1ccc(CSCCNC(=O)CSCc2ccc([N+](=O)[O-])cc2)cc1	i	27	i	i	i	i	49	45
Cn1cccc1/C=C(/C#N)c1ccc(F)cc1	i	26	i	i	i	i	i	i
O=C(c1cccc(Cl)c1)N1CCC(=O)N([C@H](COCc2cccc(Cl)c2)Cc2ccccc2)CC1	nt	nt	nt	nt	i	i	nt	nt
O=C(NC1CC2CCCC(C1)N2C(=O)Nc1ccc(Cl)c(C(F)(F)F)c1)C1CC1 (stereo unspecified)	i	i	i	i	i	i	nt	nt
CCn1c(CSc2ncccn2)nnc1SCC(=O)N1CCc2ccccc21	i	i	i	i	i	i	nt	nt
SMILES	OX1R antag-1	GPR7 antagonist	OX1R antag-2	CHO parental Ca	TAAR1 antag	TAAR1 ag	GPR7 antag conf	MCHR1 antag
C=CCN1CC(COc2ccc(OC)cc2)OCCS1(=O)=O (stereo unspecified)	nt	nt	nt	nt	i	i	nt	nt
O=C(CCCn1c(=O)oc2ccccc21)NC1CCCCCC1	i	21	i	i	nt	nt	i	i
COC(=O)N/N=C/c1ccc(-c2ccc(C)c(Cl)c2)o1	i	i	i	i	i	i	nt	nt
COc1ccc(C(=O)Nc2nnc(S(=O)(=O)N(C)Cc3ccccc3)s2)cc1	i	41	i	i	i	i	i	31
CN(Cc1c(F)cccc1Cl)C(=O)CNC(=O)c1sc2ccccc2c1Cl	i	nt	i	i	i	i	nt	nt
COc1ccccc1CNC(=O)c1n[nH]c2ccccc12	i	30	i	i	i	i	i	i
CC(NCCC1(Cc2ccccc2Cl)CCOC(C)(C)C1)c1cccs1 (stereo unspecified)	i	28	i	i	i	i	31	i
C=CCn1c(SCC(=O)Nc2ccc3c(c2)OCCO3)nc2cc(C(=O)O)ccc2c1=O	i	nt	i	i	i	i	nt	nt
CC(C)C(NC(=O)c1ccc(C(C)(C)C)cc1)C(=O)NCC(c1ccccc1)N(C)C (stereo unspecified)	i	22	i	i	i	i	i	i
O=C(c1cc(S(=O)(=O)NCc2ccco2)ccc1Br)N1CCOCC1	i	nt	i	i	i	i	nt	nt
Cc1cc(C)c(S(=O)(=O)c2ccc(Cl)cc2)c(Cl)n1	i	i	i	i	i	i	nt	nt
Cc1sc2ncnc(N3CCC(C(=O)NNC(=O)COc4ccccc4Cl)CC3)c2c1C	i	nt	i	i	i	i	nt	nt
COC(=O)[C@]12C[C@H](CC(=O)NCCc3ccccc3OC)C(=O)N(CCC3=CCCCC3)C1=C[C@H](COCc1ccccc1)O[C@@H]2C	nt	nt	nt	nt	i	i	nt	nt
N#CC(C#N)=C1C=C2C=C(N3CCCCCC3)CCC2CC1 (stereo unspecified)	nt	72	nt	nt	104	957	97	110
O=C(c1ccccn1)N(Cc1ccco1)C1(C(=O)NC2CCCC2)CCCCC1	i	37	i	i	i	i	28	i
O=C(Nc1cccc(Cl)c1)Nc1nccs1	i	i	i	i	i	i	nt	nt
COc1ccc(Br)c(C(=O)NC2CCCC2)c1	i	22	i	i	i	i	i	i
O=C(CCN1C(=O)CSc2ccccc21)Nc1cccc(C(F)(F)F)c1	i	nt	i	i	i	i	nt	nt
O=C(Nc1ccccc1)[C@@H]1[C@@H]2C(=O)N(c3ccc(F)cc3)C(=O)[C@@H]2[C@H]2C=CC=NN21	i	27	i	i	i	i	i	i
CC(NCCC(Cc1ccccc1)c1ccco1)c1ccccc1 (stereo unspecified)	i	24	i	i	i	i	41	50

Source: PubChem (The Scripps Research Institute Molecular Screening Center)
